# From ChEMBL document CHEMBL1144865, “N-aminoimidazole derivatives inhibiting retroviral replication via a yet unidentified mode of action” (J Med Chem, 2003)
# Tested on: Human immunodeficiency virus 1
# Experiment: Concentration required to inhibit the viral (HIV-1 NL4.3 strain) cytopathic effect by 50% in MT-4 cells.
# Type: functional, organism-based
# Conditions: Human immunodeficiency virus 1, MT4
# How it was run: (§1)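 Virus-infected MT-4 cells cultured with serial compound dilutions; viability measured 5 days after infection by MTT tetrazolium colorimetric read-out. The value is the concentration protecting 50% of cells from viral cytopathic effect. Averages ± SD from at least two independent experiments. HIV-2 and SIV stocks came from infected MT-4 culture supernatants.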
row,Structure (SMILES),IC50 [µM]
1,COc1ccc(-c2c(C)nc(S)n2Nc2cccc(Cl)c2)cc1,> 38.7
2,CC1N=C(S)N(Nc2ccccc2)C1C (stereo not drawn),> 181
3,CC1N=C(S)N(Nc2cccc(Br)c2)C1c1ccccc1 (stereo not drawn),4.52
4,Cc1nc(S)n(Nc2cccc(Cl)c2)c1-c1ccc(Br)cc1,> 33.2
5,Cc1cccc(NN2C(S)=NC(C)C2C)c1 (stereo not drawn),> 360
6,COC(=O)c1cccc(C2C(C)N=C(S)N2Nc2cccc(Cl)c2)c1 (stereo not drawn),> 67.4
7,SC1=NC(c2ccccc2)C(c2ccccc2)N1Nc1cccc(Cl)c1 (stereo not drawn),> 36.3

# Further lines, results first:
row,IC50 [µM],Structure (SMILES)
1,> 34.5,CCc1ccc(NN2C(S)=NC(C)C2c2ccccc2)cc1 (stereo not drawn)
2,> 42.1,CSc1nc(C)c(-c2ccccc2)n1Nc1cccc(Cl)c1
3,> 48.8,COC(=O)C1N=C(S)N(Nc2cccc(Cl)c2)C1C (stereo not drawn)
4,> 33.1,COC(=O)c1cccc(-c2c(C)ncn2Nc2cccc(Cl)c2)c1
5,> 34.4,COc1cccc(Nn2cnc(C)c2-c2ccccc2)c1

# Tested on: Human immunodeficiency virus 1
# Experiment: Concentration required to inhibit the viral (HIV-1 IIIB strain) cytopathic effect by 50% in MT-4 cells.
# Type: functional, organism-based
# Conditions: Human immunodeficiency virus 1, MT4
# How it was run: as §1
row,Structure (SMILES),IC50 [µM]
1,COc1ccc(-c2c(C)nc(S)n2Nc2cccc(Cl)c2)cc1,> 38.7
2,CC1N=C(S)N(Nc2ccccc2)C1C (stereo not drawn),> 181
3,CC1N=C(S)N(Nc2cccc(Br)c2)C1c1ccccc1 (stereo not drawn),9.96
4,Cc1nc(S)n(Nc2cccc(Cl)c2)c1-c1ccc(Br)cc1,> 33.2
5,Cc1cccc(NN2C(S)=NC(C)C2C)c1 (stereo not drawn),> 360
6,COC(=O)c1cccc(C2C(C)N=C(S)N2Nc2cccc(Cl)c2)c1 (stereo not drawn),> 67.4
7,SC1=NC(c2ccccc2)C(c2ccccc2)N1Nc1cccc(Cl)c1 (stereo not drawn),> 36.3

# More lines, now with the values ahead:
row,IC50 [µM],Structure (SMILES)
1,> 34.5,CCc1ccc(NN2C(S)=NC(C)C2c2ccccc2)cc1 (stereo not drawn)
2,> 42.1,CSc1nc(C)c(-c2ccccc2)n1Nc1cccc(Cl)c1
3,> 48.8,COC(=O)C1N=C(S)N(Nc2cccc(Cl)c2)C1C (stereo not drawn)
4,> 33.1,COC(=O)c1cccc(-c2c(C)ncn2Nc2cccc(Cl)c2)c1
5,> 34.4,COc1cccc(Nn2cnc(C)c2-c2ccccc2)c1

# Tested on: Human immunodeficiency virus 2
# Experiment: Concentration required to inhibit the viral (HIV-2 ROD) cytopathic effect by 50% in MT-4 cells.
# Type: functional, organism-based, MT4
# Conditions: Human immunodeficiency virus 2, MT4
# How it was run: as §1
row,Structure (SMILES),IC50 [µM]
1,COc1ccc(-c2c(C)nc(S)n2Nc2cccc(Cl)c2)cc1,> 38.7
2,CC1N=C(S)N(Nc2ccccc2)C1C (stereo not drawn),> 181
3,CC1N=C(S)N(Nc2cccc(Br)c2)C1c1ccccc1 (stereo not drawn),> 44.2
4,Cc1nc(S)n(Nc2cccc(Cl)c2)c1-c1ccc(Br)cc1,> 33.2
5,Cc1cccc(NN2C(S)=NC(C)C2C)c1 (stereo not drawn),> 360
6,COC(=O)c1cccc(C2C(C)N=C(S)N2Nc2cccc(Cl)c2)c1 (stereo not drawn),> 67.4
7,SC1=NC(c2ccccc2)C(c2ccccc2)N1Nc1cccc(Cl)c1 (stereo not drawn),> 36.3

# Further lines, results first:
row,IC50 [µM],Structure (SMILES)
1,> 34.5,CCc1ccc(NN2C(S)=NC(C)C2c2ccccc2)cc1 (stereo not drawn)
2,> 42.1,CSc1nc(C)c(-c2ccccc2)n1Nc1cccc(Cl)c1
3,> 48.8,COC(=O)C1N=C(S)N(Nc2cccc(Cl)c2)C1C (stereo not drawn)
4,> 33.1,COC(=O)c1cccc(-c2c(C)ncn2Nc2cccc(Cl)c2)c1
5,> 34.4,COc1cccc(Nn2cnc(C)c2-c2ccccc2)c1

# Tested on: Human immunodeficiency virus 1
# Experiment: Concentration required to inhibit the viral (HIV-1 NNRTI resistant strain) cytopathic effect by 50% in MT-4 cells.
# Type: functional, organism-based
# Conditions: Human immunodeficiency virus 1, MT4
# How it was run: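 MT-4 cells infected with HIV-1(III_B)-derived strain S0561945 (K103N + Y181C RT mutations, NNRTI-resistant). Cultured with varying compound concentrations; viability read on day 5 post-infection by MTT tetrazolium colorimetry. Value is the concentration giving 50% protection against virus-induced cytopathic effect. Cytotoxicity measured in parallel on mock-infected cells at day 5. Averages ± SD from at least two independent experiments.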
row,Structure (SMILES),IC50 [µM]
1,COc1ccc(-c2c(C)nc(S)n2Nc2cccc(Cl)c2)cc1,> 38.7
2,CC1N=C(S)N(Nc2cccc(Br)c2)C1c1ccccc1 (stereo not drawn),5.77
3,SC1=NC(c2ccccc2)C(c2ccccc2)N1Nc1cccc(Cl)c1 (stereo not drawn),> 36.3

# Tested on: Simian immunodeficiency virus
# Experiment: Concentration required to inhibit the viral (SIV mac251) cytopathic effect by 50% in MT-4 cells.
# Type: functional, organism-based, MT4
# Conditions: Simian immunodeficiency virus, mac251, MT4
# How it was run: as §1
row,Structure (SMILES),IC50 [µM]
1,COc1ccc(-c2c(C)nc(S)n2Nc2cccc(Cl)c2)cc1,10.1
2,CC1N=C(S)N(Nc2ccccc2)C1C (stereo not drawn),> 181
3,CC1N=C(S)N(Nc2cccc(Br)c2)C1c1ccccc1 (stereo not drawn),2.72
4,Cc1nc(S)n(Nc2cccc(Cl)c2)c1-c1ccc(Br)cc1,> 33.2
5,Cc1cccc(NN2C(S)=NC(C)C2C)c1 (stereo not drawn),> 360
6,COC(=O)c1cccc(C2C(C)N=C(S)N2Nc2cccc(Cl)c2)c1 (stereo not drawn),> 67.4
7,SC1=NC(c2ccccc2)C(c2ccccc2)N1Nc1cccc(Cl)c1 (stereo not drawn),> 36.3

# The next lines start with the values.
row,IC50 [µM],Structure (SMILES)
1,> 34.5,CCc1ccc(NN2C(S)=NC(C)C2c2ccccc2)cc1 (stereo not drawn)
2,> 42.1,CSc1nc(C)c(-c2ccccc2)n1Nc1cccc(Cl)c1
3,> 48.8,COC(=O)C1N=C(S)N(Nc2cccc(Cl)c2)C1C (stereo not drawn)
4,> 33.1,COC(=O)c1cccc(-c2c(C)ncn2Nc2cccc(Cl)c2)c1
5,> 34.4,COc1cccc(Nn2cnc(C)c2-c2ccccc2)c1

# Tested on: MT4
# Experiment: Concentration that reduced the MT-4 cell viability by 50%.
# Type: functional, Homo sapiens
# Conditions: Homo sapiens, MT4
# How it was run: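 Mock-infected MT-4 cells, run in parallel with the antiviral assay, were exposed to compound. Viability on day 5 was read by MTT colorimetry. The value is the concentration lowering viability by 50%. Averages ± SD from at least two independent experiments.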
row,Structure (SMILES),CC50 [µM]
1,CCc1ccc(NN2C(S)=NC(C)C2c2ccccc2)cc1 (stereo not drawn),34.5
2,CSc1nc(C)c(-c2ccccc2)n1Nc1cccc(Cl)c1,42.1
3,COc1ccc(-c2c(C)nc(S)n2Nc2cccc(Cl)c2)cc1,38.7
4,COC(=O)C1N=C(S)N(Nc2cccc(Cl)c2)C1C (stereo not drawn),48.8
5,CC1N=C(S)N(Nc2ccccc2)C1C (stereo not drawn),181
6,CC1N=C(S)N(Nc2cccc(Br)c2)C1c1ccccc1 (stereo not drawn),44.2
7,Cc1nc(S)n(Nc2cccc(Cl)c2)c1-c1ccc(Br)cc1,33.2
8,Cc1cccc(NN2C(S)=NC(C)C2C)c1 (stereo not drawn),360
9,COC(=O)c1cccc(C2C(C)N=C(S)N2Nc2cccc(Cl)c2)c1 (stereo not drawn),67.4
10,COC(=O)c1cccc(-c2c(C)ncn2Nc2cccc(Cl)c2)c1,33.1
11,SC1=NC(c2ccccc2)C(c2ccccc2)N1Nc1cccc(Cl)c1 (stereo not drawn),36.3
12,COc1cccc(Nn2cnc(C)c2-c2ccccc2)c1,34.4
